Activity calls are given as the source filed them. The rule behind the calls is not given here.
Tests used:
[1] = biological target: T1, ATP-dependent Clp protease proteolytic subunit (Staphylococcus aureus (strain NCTC 8325)) (UniProt Q2G036); experiment: (§1) Inhibition of N-terminal His6-sumo-tagged full length Staphylococcus aureus ClpP expressed in Escherichia coli BL2 (DE3) pre-incubated for 10 mins before Suc-LY-AMC addition and measured after 1 hr by fluorescence based assay
T1 sequence (whole entry): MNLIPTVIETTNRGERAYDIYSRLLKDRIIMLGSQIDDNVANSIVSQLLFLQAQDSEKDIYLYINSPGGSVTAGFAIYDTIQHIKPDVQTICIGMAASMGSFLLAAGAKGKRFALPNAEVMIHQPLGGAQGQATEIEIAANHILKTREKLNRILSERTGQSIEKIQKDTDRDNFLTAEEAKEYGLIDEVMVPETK
Summary of the method: (§2)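 SaClpP (1 μM monomer) in 100 mM Hepes pH 7.0, 100 mM NaCl. Preincubated 10 min at RT with inhibitor, two-fold dilutions over 8 steps from 100 μM. Suc-LY-AMC at 200 μM, 380/440 nm recorded for 1 h at 37 °C, slopes normalized to DMSO. For kinact/Ki, inhibitor premixed with substrate and reaction started by enzyme, fitted by least squares. Thrice, triplicate wells.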

[2] = biological target: T2, ATP-dependent Clp protease proteolytic subunit (Staphylococcus aureus (strain NCTC 8325), UniProt Q2G036); experiment: as §1; summary of the method: as §2
T2 sequence (Q2G036 whole entry): T1 sequence (whole entry)

[3] = biological target: T1, ATP-dependent Clp protease proteolytic subunit (Staphylococcus aureus (strain NCTC 8325)); experiment: Inhibition of N-terminal His6-sumo-tagged full length Staphylococcus aureus ClpP expressed in Escherichia coli […] (DE3) assessed as Kinact/Ki ratio […] and measured after 1 hr by fluorescence based assay
[4] = biological target: T2, ATP-dependent Clp protease proteolytic subunit; experiment: Inhibition of ClpP in methicillin-resistant Staphylococcus aureus ATCC 33591 assessed as reduction in bacteria-induced hemolysis of sheep erythrocytes by measuring hemoglobin release incubated for 15 mins
[5] = Induction of hemolysis in sheep erythrocytes by measuring hemoglobin release incubated for 15 mins; format: cell-based, Ovis aries, Erythrocyte
Summary of the method: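 Serially diluted compound mixed directly with 2% sheep erythrocytes in 10 mM Tris pH 7.4, 0.9% NaCl. Buffer served as negative and water as positive control. After 1,500 rpm, 15 min spin, released hemoglobin read at 545 nm. Three experiments, triplicate tubes.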

[6] = Cytotoxicity in human HeLa cells assessed as reduction in cell viability incubated for 24 hrs by MTT assay; format: cell-based
Summary of the method: (§3)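 MTT assay. HeLa (3×10^3 cells) or HepG2 (4×10^3 cells) seeded in DMEM and grown 24 h, then given compound for a further 24 h. Absorbance read at 570 nm against DMSO wells. GI50 from dose-response fit; three experiments, triplicate wells.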

[7] = Cytotoxicity in human HepG2 cells assessed as reduction in cell viability incubated for 24 hrs by MTT assay; format: cell-based; summary of the method: as §3
[8] = biological target: T1, ATP-dependent Clp protease proteolytic subunit (Staphylococcus aureus (strain NCTC 8325)); experiment: Binding affinity to N-terminal His6-sumo-tagged full length Staphylococcus aureus ClpP expressed in Escherichia coli […] assessed as change in melting temperature at 100 uM by differential scanning calorimetry analysis
Summary of the method: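 DSC: SaClpP at 0.5 mg/mL (25 μM) incubated at RT with 100 μM inhibitor in assay buffer. Scanned at 1 °C/min over 30–90 °C, with a buffer-buffer scan subtracted. Tm taken as the thermogram peak maximum. Run once, single sample.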

[9] = biological target: T1, ATP-dependent Clp protease proteolytic subunit (Staphylococcus aureus (strain NCTC 8325)); experiment: as §1, with “[…] assessed as enzyme activity recovery level at 20-fold molar excess” for “(DE3)”, “hr followed by dialysis up to 72 hrs” for “hr”, “assay relative to control” for “assay”; design: scale not given: the % may be the effect or the level left
Summary of the method: (§4)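 ClpP (1 μM, 100 mM Hepes pH 7.0, 100 mM NaCl) incubated 1 h at RT with 20-fold molar excess inhibitor or DMSO. Dialyzed at 4 °C, buffer changed after 6 h and then every 24 h. Aliquots assayed for peptidase activity with Suc-LY-AMC. Thrice, single sample.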

[10] = Inhibition of human ClpP (57 to 277 residues) expressed in Escherichia coli […] pre-incubated for 10 mins before Ac-WLA-AMC addition and measured after 1 hr by fluorescence based assay relative to control
Summary of the method: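 hClpP (3.5 μM monomer) in 25 mM Tris-HCl pH 8.0, 100 mM KCl. Preincubated 10 min at RT with inhibitor, two-fold dilutions over 8 steps from 100 μM. Then 100 μM Ac-WLA-AMC, 380/440 nm for 1 h at 37 °C, slopes normalized to DMSO. Thrice, triplicate wells.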

[11] = Inhibition of Pseudomonas aeruginosa ClpP1 expressed in Escherichia coli […] pre-incubated for 10 mins before Suc-LY- AMC addition and measured after 1 hr by fluorescence based assay relative to control
Summary of the method: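 PaClpP1 (0.5 μM monomer) in 25 mM Tris-Cl pH 7.5, 150 mM NaCl. Preincubated 10 min at RT with inhibitor, two-fold dilutions over 8 steps from 50 μM. Then 50 μM Suc-LY-AMC, 380/440 nm for 1 h at 37 °C, slopes normalized to DMSO. Thrice, triplicate wells.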

[12] = biological target: 20S proteasome (Homo sapiens) (UniProt P49721+P20618+P28074+P28062+P28065+P28072+P25786+P25787+P25788+P25789+P28066+P60900+O14818+Q8TAA3+P40306+A5LHX3+P49720+P28070+Q99436); experiment: Inhibition of 20S proteasome (unknown origin) pre-incubated before Suc-LLVY-AM addition and measured after 1 hr by fluorescence based assay; format: protein-complex assay
[13] = Inhibition of AlgW (unknown origin) up to 100 uM pre-incubated for 10 mins before Abz-T-V-A-W-pNA addition and measured after 1 hr by fluorescence based assay
[14] = biological target: Coagulation factor X (Homo sapiens) (UniProt P00742); experiment: Inhibition of human F10a up to 100 uM pre-incubated for 10 mins before Pefachrome Fxa addition and measured after […] based assay
Coagulation factor X (Homo sapiens), sequence (P00742 41-179 limits assumed): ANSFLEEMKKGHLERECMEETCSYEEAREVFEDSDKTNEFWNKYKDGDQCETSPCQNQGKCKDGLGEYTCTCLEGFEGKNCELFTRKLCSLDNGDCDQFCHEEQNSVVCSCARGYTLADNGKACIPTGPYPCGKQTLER
Coagulation factor X (Homo sapiens), sequence (P00742 235-488 limits assumed): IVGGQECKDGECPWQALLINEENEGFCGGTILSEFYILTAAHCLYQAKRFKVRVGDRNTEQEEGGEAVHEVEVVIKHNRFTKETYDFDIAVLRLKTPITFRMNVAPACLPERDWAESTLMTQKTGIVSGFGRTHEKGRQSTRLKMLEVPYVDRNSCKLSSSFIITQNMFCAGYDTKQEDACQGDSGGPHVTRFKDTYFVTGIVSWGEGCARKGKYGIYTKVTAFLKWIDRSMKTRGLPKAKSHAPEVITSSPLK

Staphylococcus aureus [15] = experiment: (§5) Antivirulence activity against methicillin-resistant Staphylococcus aureus ATCC 33591 infected in BALB/c mouse model of skin abscess assessed as reduction in skin inflammation at 3 mg/kg injected into shaved area of skin once daily for 4 days measured after 12 hrs post last dose by hematoxylin and eosin staining based optical microscopy; format: functional, organism-based
Summary of the method: (§6)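 Same MRSA ATCC 33591 skin-abscess model in female BALB/c mice (n=5/group), 40 µL compound at 1.5 or 3 mg/kg injected into the infected shaved skin once daily for 4 days. On day 4 infected skin and heart, liver, spleen, lung, kidney fixed in 4% paraformaldehyde, embedded, sectioned, H&E stained and examined by microscopy; PBS-treated uninfected and vehicle controls.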

Staphylococcus aureus [16] = experiment: as §5, with “preservation of” for “reduction in”, “integrity” for “inflammation”; format: functional, organism-based; summary of the method: as §6
Staphylococcus aureus [17] = experiment: as §5, with “severe alveolar destruction” for “skin inflammation”; format: functional, organism-based; summary of the method: as §6
Staphylococcus aureus [18] = experiment: as §5, with “interstitium thickening” for “skin inflammation”; format: functional, organism-based; summary of the method: as §6
Staphylococcus aureus [19] = experiment: as §5, with “heart histopathological changes” for “skin inflammation”; format: functional, organism-based; summary of the method: as §6
Staphylococcus aureus [20] = experiment: as §5, with “liver histopathological changes” for “skin inflammation”; format: functional, organism-based; summary of the method: as §6
Staphylococcus aureus [21] = experiment: as §5, with “kidney histopathological changes” for “skin inflammation”; format: functional, organism-based; summary of the method: as §6
Staphylococcus aureus [22] = experiment: as §5, with “spleen histopathological changes” for “skin inflammation”; format: functional, organism-based; summary of the method: as §6
[23] = biological target: T1, ATP-dependent Clp protease proteolytic subunit (Staphylococcus aureus (strain NCTC 8325)); experiment: as §1, with “[…] at 20-fold molar excess” for “(DE3)”, “hr followed by dialysis for 72 hrs” for “hr”, “assay relative to control” for “assay”; summary of the method: as §4
Staphylococcus aureus [24] = experiment: Inhibition of Staphylococcus aureus ClpXP expressed in Escherichia coli […] at 1 to 100 uM using FITC-casein substrate in presence of ATP-regenerating system incubated for 50 mins by fluorescence based assay
Summary of the method: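 3.6 μM SaClpP with 3 μM SaClpX in 25 mM Hepes pH 7.5, 20 mM MgCl2, 30 mM KCl, 0.03% Tween 20, 10% glycerol, 2 mM DTT. ATP regeneration: 4 mM ATP, 20 U/mL creatine kinase, 16 mM creatine phosphate. FITC-casein 0.048 mg/mL, 494/521 nm for 50 min; slope 300–1200 s vs DMSO. Thrice, triplicate wells.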

Staphylococcus aureus [25] = experiment: Growth inhibition of methicillin-resistant Staphylococcus aureus ATCC 33591 up to 64 uM incubated for 18 hrs by broth microdilution method; format: functional, organism-based
Summary of the method: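 MRSA ATCC 33591 at ~5×10⁵ CFU/mL in MHB with graded compound concentrations vs DMSO; OD600 growth curves over 18 h; three experiments, triplicate wells. MIC by CLSI broth microdilution in CAMHB, 0.5-256 µg/mL, 18 h at 37 °C, lowest concentration with no visible growth.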

| Compound | inhibition [1] | IC50 [2] [µM] | Ratio [3] [×10² /s.M] | EC50 [4] [µM] | HC50 at 0.25 h [5] [µM] | GI50 at 24 h [6] [µM] | GI50 at 24 h [7] [µM] | ΔTm [8] [°C] | Activity [9] [%] | other results |
| --- | --- | --- | --- | --- | --- | --- | --- | --- | --- | --- |
| CC(C)Cc1ccc(C(C)C(=O)N[C@@H](Cc2ccc(O)cc2)C(=O)N[C@@H](CC(C)C)B(O)O)cc1 (some centres undefined) | Dose-dependent effect | 1.4 | 7.2 | 9.6 | > 500 | 83 | 117 | 29.5 to 42.2 | 100 | IC50 [10]: 3 to 25 µM; IC50 [11]: 3 to 25 µM; inhibition [12]: Active; inhibition [13]: inactive; inhibition [14]: inactive |
| CN[C@H](CC(C)C)C(=O)N[C@H]1C(=O)N[C@@H](CC(N)=O)C(=O)N[C@H]2C(=O)N[C@H]3C(=O)N[C@H](C(=O)N[C@H](C(=O)O)c4cc(O)cc(O)c4-c4cc3ccc4O)[C@H](O)c3ccc(c(Cl)c3)Oc3cc2cc(c3O[C@@H]2O[C@H](CO)[C@@H](O)[C@H](O)[C@H]2O[C@H]2C[C@](C)(N)[C@H](O)[C@H](C)O2)Oc2ccc(cc2Cl)[C@H]1O | – | – | – | – | – | – | – | – | – | Activity (Staphylococcus aureus [15]): Active; Activity (Staphylococcus aureus [16]): Active; Activity (Staphylococcus aureus [17]): Active; Activity (Staphylococcus aureus [18]): Active; Activity (Staphylococcus aureus [19]): Active; Activity (Staphylococcus aureus [20]): Active; Activity (Staphylococcus aureus [21]): Active; Activity (Staphylococcus aureus [22]): Active |
| COC(=O)c1ccc(OC(=O)CCc2cc(OC)c(OC)c(OC)c2)cc1 | – | – | – | – | – | – | – | – | – | Activity [8]: inactive; inhibition [23]: Active |
| CC(C)C[C@H](NC(=O)[C@H](Cc1ccccc1)NC(=O)c1cnccn1)B(O)O [BORTEZOMIB] | Dose-dependent effect | 5.3 | 2.2 | 23.5 | > 500 | 168 | 101 | 29.5 to 42.2 | 100 | inhibition (Staphylococcus aureus [24]): inactive |
| CC(C)Cc1ccc(C(C)C(=O)N[C@@H](Cc2c[nH]c3ccccc23)C(=O)N[C@@H](CC(C)C)B(O)O)cc1 (some centres undefined) | Dose-dependent effect | 1.9 | 8 | 2.6 | > 500 | 71.2 | 54.8 | 29.5 to 42.2 | 100 | growth inhibition (GI) (Staphylococcus aureus [25]): inactive |
| CC(C)C[C@H](NC(=O)CNC(=O)c1cc(Cl)ccc1Cl)B(O)O [IXAZOMIB] | Dose-dependent effect | 5.3 to 5.7 | 2.4 | 3.6 | 408 | 182 | > 200 | – | – | – |
| COc1ccc(C(=O)N[C@@H](Cc2ccccc2)C(=O)N[C@@H](CC(C)C)B(O)O)cc1 | Dose-dependent effect | 1.9 | 6.7 | 3.3 | > 500 | 196 | > 200 | 29.5 to 42.2 | 100 | IC50 [10]: 3 to 25 µM; IC50 [11]: 3 to 25 µM; inhibition [12]: Active; inhibition [13]: inactive; inhibition [14]: inactive |
| COc1ccc(C(=O)N[C@@H](Cc2ccccc2)C(=O)N[C@@H](CC(C)C)B(O)O)c(C)c1 | Dose-dependent effect | 1.5 | 9.1 | 14.8 | > 500 | > 200 | > 200 | 29.5 to 42.2 | 100 | – |
